# This is a sample that favours compounds with a hit; in the whole collection about 4.2% have one here.
# Rad51 HR inh – blocks human Rad51 in homologous recombination | Q06609 | hRad51 DNA strand exchange, fluorescence dequenching | inhibition, % at 10 µM | hit rate 0.085% among 200,000;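 active means inhibition above 40% at the single screening dose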;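 further: 0% = DMSO control wells and 100% = blanks with heterologous ssDNA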
# Target sequence (Q06609 whole entry, looked up): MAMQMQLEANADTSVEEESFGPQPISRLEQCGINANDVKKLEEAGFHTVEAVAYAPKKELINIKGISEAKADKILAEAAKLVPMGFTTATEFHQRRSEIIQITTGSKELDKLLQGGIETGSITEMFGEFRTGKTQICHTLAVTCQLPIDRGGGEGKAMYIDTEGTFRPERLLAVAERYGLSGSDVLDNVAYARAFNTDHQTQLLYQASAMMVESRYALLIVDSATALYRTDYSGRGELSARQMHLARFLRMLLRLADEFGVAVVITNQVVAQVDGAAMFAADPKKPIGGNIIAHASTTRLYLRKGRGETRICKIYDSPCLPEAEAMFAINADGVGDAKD
#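 System: human Rad51 nucleoprotein filaments preassembled on unlabelled ssDNA. Reagent: labelled 47-mer dsDNA for strand exchange. Schedule: 30-min compound preincubation and 15-min exchange, both room temperature. Measured by: FRET fluorescence dequenching, excitation 485 nm, emission 520 nm. Read-out: Fluorescence-based percent inhibition, control- and blank-normalised. Benchmarks: plate controls and plate blanks.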
# SKKanGAS inh – SKKanGAS growth inhibition; inhibition, % at 7.5 µM; AID 1662; S. pyogenes SKKanGAS, kanamycin growth, BacTiter-Glo, 6 h; hit rate 1.3% among 300,000;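 active means mean replicate score, as percent of positive control median, at least 50; inconclusive means mean below 50 but one replicate at or above 50; inactive means mean and every replicate below 50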;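 further: strain carries kanamycin resistance gene driven by streptokinase promoter and grows in 40 µg/ml kanamycin; loss of luminescence reflects streptokinase promoter inhibition or plain growth inhibition; 0% = median of DMSO wells and 100% = positive control at its reference dose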
# Cl transport mod – modulators of human KCC2 chloride dependent transport; KCC2 cells, thallium flux FluoZin-2 fluorescence; AID 1456; B-score of Tl+ flux slope (higher = more flux/activation; lower = inhibition) at 10 µM; hit rate 2.2% among 190,000; Q9H2X9;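 active means thallium flux slope and its plate-corrected score both differing from the plate sample mean at a set confidence after two filtering rounds, in either direction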;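 further: slope of fluorescence scaled to starting intensity during 10 to 20 s after thallium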
# WT yeast gro inh – growth inhibition of WT yeast, mitochondrial fusion screen. mitochondrial fusion phenotypic screen, WT strain. inhibition, % at 10 µM. hit rate 2.1% among 190,000; in the data active means inhibition above about 58%; tested in S. cerevisiae
# Autophagy HCS – autophagy modulation, high-content screen | hit rate 0.98% among 190,000 | MEF GFP-LC3 puncta imaging; test concentration mostly 10 µM | calls only at 10 µM (by protocol) | AID 463193;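 active means percentage of spot-positive cells more than 3 SD above its plate mean, without a fluorescence outlier flag or 80% toxicity; inconclusive means no clear call, values can overlap the other calls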;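 further: spot-positive cell cutoff set from DMSO-treated cells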
# Ins promoter up – MIN6 insulin promoter up-regulation; MIN6 insulin promoter-GFP reporter, high-content imaging; hits give high values; z-score at 5 µM; hit rate 0.3% among 190,000; AID 1625;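 active means z-score above 3 at 5 µM with at least 500 cells counted in the well; inconclusive means wells under 500 cells, flagged as cytotoxic or low count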
# Active calls of the source: *; i = inactive; ? = inconclusive; nt = not tested or not shown; + = active, no number.
SMILES,Rad51 HR inh,SKKanGAS inh,Cl transport mod,WT yeast gro inh,Autophagy HCS,Ins promoter up
COc1ccc(Cl)cc1C(=O)NCC(c1ccco1)N1CCCC1 (centres undefined),-7,-3,-2,10,+,-0.29
OCCNc1nc(SCc2ccccc2)nc2sc3c(c12)CCC3,nt,24,0.084,78*,i,-0.89
Cc1ccc(C(=O)N/N=C\c2ccccn2)cn1,13,35,0.85,nt,nt,0.04
CCOC(=O)c1cc2c(ccn2C)n1Cc1ccccc1Cl,30,-6,-0.49,69*,i,0.11
Oc1c(CN2CCN(c3ccccn3)CC2)cc(Cl)c2cccnc12,13,108*,7*,11,i,-1.4
CC1(C)C(=O)OC(c2cccn2-c2cccc([N+](=O)[O-])c2)C2(CCCCC2)C1=O (centres undefined),3,-7,0.32,78*,i,-1
COc1cccc(C(c2nnnn2Cc2ccccc2)N2CCN(C3CCCC3)CC2)c1OC (centres undefined),-2,0,0.7,-3,+,-1.6
O=c1c2c(nc3cc(-c4ccc(Cl)cc4)[nH]n13)CCS2,-8,10,0.3,11,i,0.22
O=C(c1ccoc1)N1CCCC(N2CCN(c3cccc(Cl)c3)CC2)C1 (centres undefined),nt,-3,nt,nt,nt,nt
CCCCCCN(C(=O)CCCCCN1C(=O)NC(c2ccc(-c3ccccc3)cc2)C(C(=O)OCc2ccccc2)=C1C)C(C(=O)NCCCC)c1ccc(O)c(C(=O)OC)c1 (centres undefined),2,9,1.3,nt,nt,nt
C=CCOc1ccc(CN(C)Cc2nc3cc(C(F)(F)F)ccc3c(=O)[nH]2)cc1,6,6,0.014,24,i,0.68
Cc1ccccc1NC(=S)NNC(=O)c1csc2c1CCC(C)C2 (centres undefined),6,-1,94*,9,i,-0.01
Cc1ccc2c(c1)[nH]c1c(N3CCN(Cc4ccccc4)CC3)ncnc12,0,7,-0.37,52,i,?
COc1ccc(NS(=O)(=O)c2ccc3ccccc3c2)c2ncccc12,nt,94*,nt,nt,nt,nt
CCOC(=O)c1c(Nc2ccccc2)sc(/C=C2\C=Nc3ccccc32)c1O,-160,-2,1.2,11,i,-0.15
CSc1ccc(/C=C(/Sc2nnc(-c3ccccc3)o2)C(=O)O)cc1,-1,-6,-2.7,-5,i,0.51
COc1cc(OC)c(/C=N/NC(=O)Cn2nc([N+](=O)[O-])cc2C)c(OC)c1,14,-1,1.4,nt,nt,-0.14
COc1cc(OC)c(OC)cc1CN(C)C(c1ccccc1)c1nnnn1-c1ccccc1C (centres undefined),-11,1,-0.93,24,i,-0.47
O=C(Nc1nnc(-c2ccc3c(c2)CCCC3)o1)C1COc2ccccc2O1 (centres undefined),2,99*,nt,69,i,?
CCCc1nc2ccccc2c(=O)n1/N=C/c1c(C)[nH]n(-c2ccc(C)cc2)c1=O,10,97*,nt,12,i,1.3
CCc1nn(CCCC(=O)N2CCN(c3cccc(C)c3C)CC2)c(=O)c2cc3occc3n12,nt,16,nt,nt,nt,nt
Cc1ccc(NC(=O)CCl)cc1S(=O)(=O)N1CCCCCC1,3,5,-0.91,-12,+,0.01
Cc1ccc(N(C)S(=O)(=O)c2ccc3c(c2)CC(C)N3C(=O)C2CC2)cc1 (centres undefined),nt,102*,nt,nt,nt,nt
Fc1ccc2nc(Nc3nc4c(F)cc(F)cc4s3)sc2c1,-1,43,17*,26,i,-0.97
COc1ccc(NC(=O)N2CCCC(C(=O)NCCc3ccccc3)C2)cc1 (centres undefined),nt,-15,nt,nt,nt,nt
SMILES,Rad51 HR inh,SKKanGAS inh,Cl transport mod,WT yeast gro inh,Autophagy HCS,Ins promoter up
Cc1nc(N2CCCCC2C)c2c(C)c(C(=O)Nc3ccccc3C(F)(F)F)sc2n1 (centres undefined),19,20,-1,75*,i,-0.28
CCNC(=O)COc1ccc(/C=C2\COc3ccccc3C2=O)cc1OC,nt,-10,nt,nt,nt,nt
Cc1ccc(C(c2nnnn2C2CCCCC2)N(C)C2CCCCC2)cc1 (centres undefined),7,14,0.93,81*,i,-0.2
O=C(NC(=S)Nn1cnc2c(cnn2-c2ccccc2)c1=O)c1ccc(Oc2ccccc2)cc1,-2,89*,18*,22,i,-0.04
COc1cc2nc(C3CCC3)nc(N3CCN(c4ccccc4OC)CC3)c2cc1OC,nt,?,-1.1,83*,i,-1.3
O=C1O/C(=C/c2ccccc2)c2ccccc21,5,-4,-0.061,-2,i,0.17
Cc1cc(C=NCCCO)c(C)n1-c1cc(Cl)ccc1Cl,2,-1,-0.32,-4,i,-0.14
O=S(=O)(c1cc(Cl)ccc1Cl)N1CCN(Cc2ccc3c(c2)OCO3)CC1,-5,2,-0.13,58,i,0.16
CC(C)[C@@H](C(=O)NC1CCCC1)N1C(=O)N2CCc3c([nH]c4ccccc34)[C@@]2(C)C1=O,nt,68*,nt,nt,nt,nt
O=C(Cn1c(NCCO)nc2ccccc21)NCC1CCCO1 (centres undefined),3,-2,0.19,-4,+,0.23
Cc1ccccc1SCC(=O)OCC(=O)N(C)c1c(N)n(Cc2ccccc2)c(=O)[nH]c1=O,nt,2,nt,nt,nt,nt
Cc1csc(NC(=O)CCc2c(C)nc3cc(-c4ccc(Cl)cc4)nn3c2C)n1,nt,nt,0.77,31,i,-1.6
Nc1nonc1-c1nc2ccccc2n1CC(=O)N/N=C/c1ccc(-c2cccc(C(=O)O)c2)o1,-3,68*,-0.069,-40,i,-0.17
COc1ccc(OC)c(-c2csc(N(CC3CCCO3)C(=O)C3CCCCC3)n2)c1 (centres undefined),1,30,-0.18,27,+,-0.14
CCCCN(C(=O)c1cccc2c(=O)c(C)c(-c3ccccc3)oc12)c1ccccc1,10,2,-1.3,78*,i,nt
COc1ccc(OC)c(C(=O)Nc2ccc3[nH]ccc3c2)c1,nt,2,nt,nt,nt,nt
CCC(=O)NC(c1ccc(OC)c(OC)c1)c1cc(Cl)c2cccnc2c1O (centres undefined),-2,56*,0.054,-8,i,-1.5
CCCCCn1nc(-c2ccccc2)c2nc3ccccc3nc21,-120,nt,nt,17,+,nt
Cc1cccc(S(=O)(=O)NCCc2ccccc2)c1,-2,nt,-0.022,11,i,-0.19
COc1ccc(CCN2C(=O)c3[nH]nc(-c4ccccc4O)c3C2c2cccc(Cl)c2)cc1 (centres undefined),-5,71*,-0.0056,-8,i,-0.29
CC/C(=N\NC(=O)CNC(=O)/C=C/c1ccc(OC)cc1)c1ccccc1,nt,-10,nt,nt,nt,nt
O=C(COc1ccc2ccccc2c1)NNC(=O)c1cnccn1,nt,-4,0.43,-5,i,-0.04
CCCCNC(=O)C1CCN(S(=O)(=O)c2cnc[nH]2)CC1,4,5,0.25,71*,i,0
COc1c(CC=C(C)C)cc(C2CC(=O)c3c(O)cc(O)cc3O2)cc1CC=C(C)C (centres undefined),-4,101*,0.62,nt,nt,?
O=C(NCC1CCCO1)c1ccc(N2CCCCC2)c([N+](=O)[O-])c1 (centres undefined),nt,4,nt,nt,nt,nt
O=S(=O)(NCc1ccc(Cl)cc1)c1cnc[nH]1,3,-5,0.65,-12,+,1
COc1ccc(-n2c(SCC(=O)Nc3sc4c(c3C#N)CCCC4)nnc2-c2ccccc2OC)cc1,-1,16,-1.5,-5,i,-1.9
Cc1nn(C)c(C)c1C(C)NC(=O)c1cc(COc2ccc(F)c(F)c2)on1 (centres undefined),nt,-7,nt,nt,nt,nt
COc1ccc(-c2cc(C(F)(F)F)c(C#N)c(SCC(=O)Nc3ccc(C)cc3)n2)cc1,0,4,-0.018,-1,i,1.4
Clc1ccc(CNC2CCCC2)c(Cl)c1,3,-3,0.25,8,i,-0.07

# Source: PubChem
